Assay results as given in ChEMBL document CHEMBL1124493, “Synthesis and tumor uptake of 5-82Br- and 5-131I-labeled 5-halo-1-(2-fluoro-2-deoxy-beta-D-ribofuranosyl)uracils” (J Med Chem, 1989).

Tests used:
Mus musculus [1] = assay: Biodistribution of intravenously injected [82Br]-labeled compound in tumor of BDF1 female mice bearing subcutaneous Lewis lung carcinoma after 1 hours; type: ADME, organism-based; settings: in vivo, iv
Mus musculus [2] = assay: Biodistribution of intravenously injected [82Br]-labeled compound in tumor of BDF1 female mice bearing subcutaneous Lewis lung carcinoma after 2 hours; type: ADME, organism-based; settings: in vivo, iv
Mus musculus [3] = assay: Biodistribution of intravenously injected [82Br]-labeled compound in spleen of BDF1 female mice bearing subcutaneous Lewis lung carcinoma after 0.50 hours; type: ADME, organism-based; settings: in vivo, iv, 0.5 h
Summary of the method: (§1)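 Female BDF1 mice with subcutaneous Lewis lung carcinoma given an iv injection of [82Br]-labelled nucleoside, 47-130 μg carrying 20-60 kBq 82Br. Tissues were excised, weighed wet and γ-counted. Values are percent injected dose per gram of wet tissue, mean ± standard deviation of six animals, with organ-to-tumour ratios derived.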

Mus musculus [4] = assay: Biodistribution of intravenously injected [82Br]-labeled compound in spleen of BDF1 female mice bearing subcutaneous Lewis lung carcinoma after 2 hours; type: ADME, organism-based; settings: in vivo, iv
Mus musculus [5] = assay: Biodistribution of intravenously injected [82Br]-labeled compound in heart of BDF1 female mice bearing subcutaneous Lewis lung carcinoma after 1 hours; type: ADME, organism-based; settings: in vivo, iv; summary of the method: as §1
Mus musculus [6] = assay: Biodistribution of intravenously injected [82Br]-labeled compound in kidney of BDF1 female mice bearing subcutaneous Lewis lung carcinoma after 0.5 hours; type: ADME, organism-based; settings: in vivo, iv; summary of the method: as §1
Mus musculus [7] = assay: Biodistribution of intravenously injected [82Br]-labeled compound in kidney of BDF1 female mice bearing subcutaneous Lewis lung carcinoma after 1 hours; type: ADME, organism-based; settings: in vivo, iv; summary of the method: as §1
Mus musculus [8] = assay: Biodistribution of intravenously injected [82Br]-labeled compound in bone of BDF1 female mice bearing subcutaneous Lewis lung carcinoma after 0.25 hours; type: ADME, organism-based, Bone element; settings: in vivo, iv
Summary of the method: (§2)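 82Br-labeled nucleoside given intravenously to female BDF1 mice bearing subcutaneous Lewis lung carcinoma, at 47-130 μg carrying 20-60 kBq. Mice sacrificed at each time point. Wet-weighed tissues γ-counted. Values are percent injected dose per gram wet tissue, mean ± SD, n = 6.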

Mus musculus [9] = assay: Biodistribution of intravenously injected [82Br]-labeled compound in kidney of BDF1 female mice bearing subcutaneous Lewis lung carcinoma after 4 hours; type: ADME, organism-based; settings: in vivo, iv; summary of the method: as §1
Mus musculus [10] = assay: Biodistribution of intravenously injected [82Br]-labeled compound in liver of BDF1 female mice bearing subcutaneous Lewis lung carcinoma after 0.25 hours; type: ADME, organism-based; settings: in vivo, iv; summary of the method: as §1
Mus musculus [11] = assay: Biodistribution of intravenously injected [82Br]-labeled compound in liver of BDF1 female mice bearing subcutaneous Lewis lung carcinoma after 0.50 hours; type: ADME, organism-based; settings: in vivo, iv, 0.5 h; summary of the method: as §1
Mus musculus [12] = assay: Biodistribution of intravenously injected [82Br]-labeled compound in blood of BDF1 female mice bearing subcutaneous Lewis lung carcinoma after 0.50 hours; type: ADME, organism-based; settings: in vivo, iv, 0.5 h; summary of the method: as §2
Mus musculus [13] = assay: Biodistribution of intravenously injected [82Br]-labeled compound in blood of BDF1 female mice bearing subcutaneous Lewis lung carcinoma after 1 hours; type: ADME, organism-based; settings: in vivo, iv; summary of the method: as §2
Mus musculus [14] = assay: Biodistribution of intravenously injected [82Br]-labeled compound in lung of BDF1 female mice bearing subcutaneous Lewis lung carcinoma after 2 hours; type: ADME, organism-based; settings: in vivo, iv; summary of the method: as §1
Mus musculus [15] = assay: Biodistribution of intravenously injected [82Br]-labeled compound in lung of BDF1 female mice bearing subcutaneous Lewis lung carcinoma after 4 hours; type: ADME, organism-based; settings: in vivo, iv; summary of the method: as §1
Mus musculus [16] = assay: Biodistribution of intravenously injected [82Br]-labeled compound in muscle of BDF1 female mice bearing subcutaneous Lewis lung carcinoma after 1 hours; type: ADME, organism-based, Muscle tissue; settings: in vivo, iv; summary of the method: as §1
Mus musculus [17] = assay: Biodistribution of intravenously injected [82Br]-labeled compound in muscle of BDF1 female mice bearing subcutaneous Lewis lung carcinoma after 2 hours; type: ADME, organism-based, Muscle tissue; settings: in vivo, iv; summary of the method: as §1
Mus musculus [18] = assay: Biodistribution of intravenously injected [82Br]-labeled compound in muscle of BDF1 female mice bearing subcutaneous Lewis lung carcinoma after 24 hours; type: ADME, organism-based, Muscle tissue; settings: in vivo, iv; summary of the method: as §1
Mus musculus [19] = assay: Biodistribution of intravenously injected [82Br]-labeled compound in skin of BDF1 female mice bearing subcutaneous Lewis lung carcinoma after 2 hours; type: ADME, organism-based, Zone of skin; settings: in vivo, iv; summary of the method: as §1
Mus musculus [20] = assay: Biodistribution of intravenously injected [82Br]-labeled compound in liver of BDF1 female mice bearing subcutaneous Lewis lung carcinoma after 2 hours; type: ADME, organism-based; settings: in vivo, iv; summary of the method: as §1
Mus musculus [21] = assay: Biodistribution of intravenously injected [82Br]-labeled compound in liver of BDF1 female mice bearing subcutaneous Lewis lung carcinoma after 24 hours; type: ADME, organism-based; settings: in vivo, iv; summary of the method: as §1
Mus musculus [22] = assay: Biodistribution of intravenously injected [82Br]-labeled compound in liver of BDF1 female mice bearing subcutaneous Lewis lung carcinoma after 4 hours; type: ADME, organism-based; settings: in vivo, iv; summary of the method: as §1
Mus musculus [23] = assay: Biodistribution of intravenously injected [82Br]-labeled compound in spleen of BDF1 female mice bearing subcutaneous Lewis lung carcinoma after 8 hours; type: ADME, organism-based; settings: in vivo, iv
Mus musculus [24] = assay: Biodistribution of intravenously injected [82Br]-labeled compound in blood of BDF1 female mice bearing subcutaneous Lewis lung carcinoma after 0.25 hours; type: ADME, organism-based; settings: in vivo, iv; summary of the method: as §2
Mus musculus [25] = assay: Biodistribution of intravenously injected [131I]-labeled compound in bone of BDF1 female mice bearing subcutaneous Lewis lung carcinoma after 0.25 hours; type: ADME, organism-based, Bone element; settings: in vivo, iv
Summary of the method: (§3)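 Female BDF1 mice bearing subcutaneous Lewis lung carcinoma received a single intravenous dose of 0.5-1.8 μg of the 131I-labeled nucleoside (55-110 kBq). They were sacrificed at set times, and tissues were weighed wet and γ-counted. Activity is expressed as percent of injected dose per gram of wet tissue, given as mean ± standard deviation for six animals.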

Mus musculus [26] = assay: Biodistribution of intravenously injected [131I]-labeled compound in bone of BDF1 female mice bearing subcutaneous Lewis lung carcinoma after 4 hours; type: ADME, organism-based, Bone element; settings: in vivo, iv; summary of the method: as §3
Mus musculus [27] = assay: Biodistribution of intravenously injected [131I]-labeled compound in gut of BDF1 female mice bearing subcutaneous Lewis lung carcinoma after 2 hours; type: ADME, organism-based; settings: in vivo, iv; summary of the method: as §3
Mus musculus [28] = assay: Biodistribution of intravenously injected [131I]-labeled compound in gut of BDF1 female mice bearing subcutaneous Lewis lung carcinoma after 4 hours; type: ADME, organism-based; settings: in vivo, iv; summary of the method: as §3
Mus musculus [29] = assay: Biodistribution of intravenously injected [131I]-labeled compound in heart of BDF1 female mice bearing subcutaneous Lewis lung carcinoma after 4 hours; type: ADME, organism-based; settings: in vivo, iv; summary of the method: as §3
Mus musculus [30] = assay: Biodistribution of intravenously injected [131I]-labeled compound in heart of BDF1 female mice bearing subcutaneous Lewis lung carcinoma after 0.25 hours; type: ADME, organism-based; settings: in vivo, iv; summary of the method: as §3
Mus musculus [31] = assay: Biodistribution of intravenously injected [131I]-labeled compound in muscle of BDF1 female mice bearing subcutaneous Lewis lung carcinoma after 4 hours; type: ADME, organism-based, Muscle tissue; settings: in vivo, iv
Summary of the method: (§4)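 Female BDF1 mice with subcutaneous Lewis lung carcinoma given i.v. 0.5-1.8 μg of 131I-labeled nucleoside (55-110 kBq). Killed at set times. Tissues weighed wet and γ-counted. Radioactivity expressed as percent injected dose per gram wet tissue, mean ± SD of six animals.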

Mus musculus [32] = assay: Biodistribution of intravenously injected [131I]-labeled compound in spleen of BDF1 female mice bearing subcutaneous Lewis lung carcinoma after 1 hours; type: ADME, organism-based; settings: in vivo, iv; summary of the method: as §4
Mus musculus [33] = organism: Mus musculus; assay: Other urinary compounds observed in BDF1 female mice bearing lewis lung tumor after 6-7 hr of injected [131I]-compound; type: functional, tissue-based; settings: Urine
Mus musculus [34] = organism: Mus musculus; assay: Urinary [131I]5-iodouracil observed in BDF1 female mice bearing lewis lung tumor after 6-7 hr of injected [131I]-compound; type: functional, tissue-based; settings: Urine
Mus musculus [35] = organism: Mus musculus; assay: Urinary iodide observed in BDF1 female mice bearing lewis lung tumor after 24 hr of injected [131I]-compound; type: functional, tissue-based; settings: Urine
Mus musculus [36] = organism: Mus musculus; assay: Urinary iodide observed in BDF1 female mice bearing lewis lung tumor after 6-7 hr of injected [131I]-compound; type: functional, tissue-based; settings: Urine
Mus musculus [37] = assay: Biodistribution of intravenously injected [131I]-labeled compound in blood of BDF1 female mice bearing subcutaneous Lewis lung carcinoma after 0.50 hours; type: ADME, organism-based; settings: in vivo, iv, 0.5 h; summary of the method: as §3
Mus musculus [38] = organism: Mus musculus; assay: Other urinary compounds observed in BDF1 female mice bearing lewis lung tumor after 24 hr of injected [131I]-compound; type: functional, tissue-based; settings: Urine
Mus musculus [39] = assay: Biodistribution of intravenously injected [131I]-labeled compound in skin of BDF1 female mice bearing subcutaneous Lewis lung carcinoma after 1 hours; type: ADME, organism-based, Zone of skin; settings: in vivo, iv; summary of the method: as §4

## O=c1[nH]c(=O)n([C@H]2O[C@@H](CO)[C@H](O)[C@H]2F)cc1Br
Mus musculus [1]
  Injected dose/g: 0.67%
Mus musculus [2]
  Injected dose/g: 0.57%
Mus musculus [3]
  Injected dose/g: 0.59%
Mus musculus [4]
  Injected dose/g: 0.35%
Mus musculus [5]
  Injected dose/g: 0.44%
Mus musculus [6]
  Injected dose/g: 2.68%
Mus musculus [7]
  Injected dose/g: 1.12%
Mus musculus [8]
  Injected dose/g: 0.52%
Mus musculus [9]
  Injected dose/g: 0.48%
Mus musculus [10]
  Injected dose/g: 1.45%
Mus musculus [11]
  Injected dose/g: 0.65%
Mus musculus [12]
  Injected dose/g: 1.36%
Mus musculus [13]
  Injected dose/g: 0.78%
Mus musculus [14]
  Injected dose/g: 0.54%
Mus musculus [15]
  Injected dose/g: 0.38%
Mus musculus [16]
  Injected dose/g: 0.21%
Mus musculus [17]
  Injected dose/g: 0.19%
Mus musculus [18]
  Injected dose/g: 0.09%
Mus musculus [19]
  Injected dose/g: 0.39%
Mus musculus [20]
  Injected dose/g: 0.32%
Mus musculus [21]
  Injected dose/g: 0.18%
Mus musculus [22]
  Injected dose/g: 0.23%
Mus musculus [23]
  Injected dose/g: 0.34%
Mus musculus [24]
  Injected dose/g: 2.68%

## O=c1[nH]c(=O)n([C@@H]2O[C@H](CO)[C@@H](O)[C@H]2F)cc1I
Mus musculus [25]
  Injected dose/g: 2.4%
Mus musculus [26]
  Injected dose/g: 1.3%
Mus musculus [27]
  Injected dose/g: 1.9%
Mus musculus [28]
  Injected dose/g: 2.1%
Mus musculus [29]
  Injected dose/g: 3.5%
Mus musculus [30]
  Injected dose/g: 7%
Mus musculus [31]
  Injected dose/g: 1.3%
Mus musculus [32]
  Injected dose/g: 2.5%
Mus musculus [33]
  Radioactive constituents: 0%
Mus musculus [34]
  Radioactive constituents: 0%
Mus musculus [35]
  Radioactive constituents: 62.6%
Mus musculus [36]
  Radioactive constituents: 39.8%
Mus musculus [37]
  Injected dose/g: 16%
Mus musculus [38]
  Radioactive constituents: 0%
Mus musculus [39]
  Injected dose/g: 5%
